{
  "source": "paper PMC12024519",
  "about": "(Science Advances, 2025)",
  "key": {"[1]": {"test_system": "EZH2", "test": "AKT-mediated phosphorylation of EZH2, phospho-AKT substrate antibody", "type": "cell-based, Human", "conditions": "5 μM I-BRD9, 16 h, HEK293T transfected with HA-EZH2", "in_short": "(§1)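 Cells grown in DMEM with 10% FBS, penicillin/streptomycin, at 37°C and 5% CO2; HEK293T transfected with Lipofectamine/Plus. Cells rinsed in ice-cold PBS and lysed in Triton buffer (40 mM Hepes pH 7.4, 150 mM NaCl, 1% Triton X-100) or EBC buffer (50 mM Tris pH 7.5, 0.5% NP-40) with protease/phosphatase inhibitors. 1000–3000 μg lysate incubated with agarose-conjugated antibody 3–4 h at 4°C; beads washed five times in NETN; SDS-PAGE immunoblot.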"}, "[2]": {"test_system": "AKT", "test": "immunoblot of AKT activation", "type": "cell-based", "conditions": "5 μM I-BRD9, MDA-MB-231, indicated times", "in_short": "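MDA-MB-231 cells kept in DMEM with 10% FBS, penicillin/streptomycin, 37°C, 5% CO2. After treatment, cells washed with ice-cold PBS and lysed in Triton or EBC buffer containing protease/phosphatase inhibitors. Protein quantified by Bio-Rad assay; equal lysate amounts run on SDS-PAGE and transferred to PVDF. Blots probed with pT308-AKT, pS473-AKT, pan-AKT, pGSK-3β and GSK-3β antibodies diluted 1:1000–1:10,000 in TBST/5% milk.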"}, "[3]": {"test_system": "H3K27me3", "test": "immunoblot of H3K27me3", "type": "cell-based"}, "[4]": {"test_system": "BRD9-BD", "test": "in vitro biotin-peptide pull-down with GST-BRD9-BD", "type": "binding", "conditions": "immunoblot; for relative affinity of BRD9-BD for R391me2s vs H4R3me2s: biotin-labeled peptides, pull-down with GST-BRD9-BD"}, "[5]": {"test_system": "MDA-MB-231 cells", "test": "RNA-seq of treated MDA-MB-231 cells", "type": "cell-based, human", "conditions": "for shared down-regulated genes (I-BRD9 and ipatasertib) / shared up-regulated genes (I-BRD9 and ipatasertib): 5 μM I-BRD9 or 1 μM ipatasertib, Q value < 0.05; for hallmark gene sets significantly enriched among the 186 shared genes: MSigDB, genes shared by I-BRD9 and ipatasertib; for common down-regulated genes significantly marked by H3K27me3: of 116 genes common to I-BRD9 and ipatasertib, epidecodeR"}, "[6]": {"test_system": "BRD9 and AKT1 interaction", "test": "co-immunoprecipitation of Myc-BRD9 and HA-AKT1 in HEK293T cells", "type": "cell-based, Human", "conditions": "5 μM, 24 hours"}, "[7]": {"test_system": "AKT1 PH and KD domains", "test": "interaction of AKT1 PH and KD domains in HEK293T cells", "type": "cell-based, Human", "conditions": "5 μM I-BRD9, 16 h"}, "[8]": {"test_system": "MDA-MB-231 cells", "test": "RT-qPCR of select common genes in MDA-MB-231 cells", "type": "cell-based", "conditions": "n = 3 biological replicates"}, "[9]": {"test_system": "Tudor domain of SMN", "test": "biotin-peptide pull-down with GST-SMN-Tudor", "type": "binding", "conditions": "compared to BRD9-BD, immunoblot"}, "[10]": {"test_system": "Tudor domain of SND1", "test": "biotin-peptide pull-down with GST-SND1-Tudor", "type": "binding", "conditions": "compared to BRD9-BD, immunoblot"}, "[11]": {"test_system": "BRD9-3Mut", "test": "biotin-peptide pull-down with Myc-BRD9-3Mut", "type": "binding", "conditions": "Myc-BRD9-3Mut from HEK293T WCL; immunoblot"}, "[12]": {"test_system": "AKT", "test": "immunoblot of AKT phosphorylation in HEK293T cells", "type": "cell-based, Human", "conditions": "0.1 μM, 0-6 h"}, "[13]": {"test_system": "BRD9 interaction with AKT1", "test": "co-immunoprecipitation of BRD9 and AKT1 in MDA-MB-231 cells", "type": "cell-based", "conditions": "0.1 μM, 16 hours", "in_short": "as §1"}, "[14]": {"test_system": "SMARCA2/4", "test": "immunoblot of SMARCA2/4 depletion", "type": "cell-based", "conditions": "0.1 μM, 16 hours, MDA-MB-231", "in_short": "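Cells grown at 37°C, 5% CO2 with 10% FBS: MDA-MB-231 and MCF-7 in DMEM, BT-549 and T-47D in RPMI 1640. After washing in ice-cold PBS, cells were lysed in Triton (pH 7.4) or EBC (pH 7.5) buffer with protease and phosphatase inhibitors. Equal protein was resolved by SDS-PAGE, transferred to PVDF and probed with primary antibodies at 1:1000–1:10,000 in TBST/5% milk.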"}},
  "data": [
    {"compound": "CCn1cc(-c2cccc(C(F)(F)F)c2)c2sc(C(=N)NC3CCS(=O)(=O)CC3)cc2c1=O", "note": "[I-BRD9]", "values": [
      {"measurement": "AKT-mediated phosphorylation of EZH2", "setting": "[1]", "result": "largely blocked AKT-mediated phosphorylation of EZH2"},
      {"measurement": "AKT activation, I-BRD9", "setting": "[2]", "result": "diminished AKT activation in a time-dependent manner"},
      {"measurement": "H3K27me3, I-BRD9 combined with AKT1 depletion", "setting": "[3]; 5 μM I-BRD9, 16 h, AKT1-depleted MDA-MB-231", "result": "did not further induce H3K27me3"},
      {"measurement": "H3K27me3 induction by I-BRD9 upon overexpression of myr-AKT1", "setting": "[3]; 5 μM I-BRD9, 16 h, MDA-MB-231 stably expressing Myr-AKT1 (fig. S6J)", "result": "largely suppressed H3K27me3 induction"},
      {"measurement": "H3K27me3 signal, I-BRD9", "setting": "[3]; MDA-MB-231 (Fig. 5D) and MDA-MB-436 (0, 1, 5 μM, fig. S6C), 16 h", "result": "markedly enhanced H3K27me3 signal"},
      {"measurement": "effect on AKT1-R391me2s peptide binding of BRD9-BD in vitro", "setting": "[4]; 5 μM I-BRD9, pull-down", "result": "blocked the AKT1-R391me2s peptide binding of BRD9-BD in vitro"},
      {"measurement": "shared down-regulated genes (I-BRD9 and ipatasertib)", "setting": "[5]; 16 hours", "result": 116, "unit": "genes"},
      {"measurement": "shared up-regulated genes (I-BRD9 and ipatasertib)", "setting": "[5]; 16 hours", "result": 70, "unit": "genes"},
      {"measurement": "hallmark gene sets significantly enriched among the 186 shared genes", "setting": "[5]", "result": "Nine"},
      {"measurement": "common down-regulated genes significantly marked by H3K27me3", "setting": "[5]", "result": "Seventy-five"},
      {"measurement": "effect on BRD9 and AKT1 interaction in cells", "setting": "[6]", "result": "markedly impaired BRD9 and AKT1 interaction in cells"},
      {"measurement": "interaction between PH and KD domains, I-BRD9", "setting": "[7]", "result": "enhance the interaction between the PH and KD domains"},
      {"measurement": "mRNA of shared genes in hallmark pathways, I-BRD9", "setting": "[8]; 5 μM I-BRD9, 16 hours", "result": "transcriptionally repressed"}
    ]},
    {"compound": "CC[C@H](C)n1cc(C)c2c(C(=O)NCc3c(C)cc(C)[nH]c3=O)cc(-c3ccc(N4CCNCC4)nc3)cc21", "note": "[GSK126]", "values": [
      {"measurement": "effect on H3K27me3 elevation caused by loss of BRD9", "setting": "[3]; 5 μM GSK126, 16 h, MDA-MB-231, sgBRD9", "result": "completely blocked"},
      {"measurement": "effect on I-BRD9-enhanced H3K27me3", "setting": "[3]; GSK126 with I-BRD9, 16 h, MDA-MB-231 (fig. S6D)", "result": "suppressed"},
      {"measurement": "transcription of common genes of BRD9 and AKT", "setting": "[8]; 5 μM GSK126, 48 hours", "result": "increased the transcription of common genes of BRD9 and AKT"}
    ]},
    {"compound": "Biotin-Ahx-GLLKKDPKQ(Rme2s)LGGGSEDA [R391me2s]", "values": [
      {"measurement": "relative affinity of BRD9-BD for R391me2s vs H4R3me2s", "setting": "[4]", "result": "greater affinity for R391me2s than H4R3me2s"},
      {"measurement": "binding of Tudor domain of SMN to R391me2s", "setting": "[9]", "result": "much weaker or no binding"},
      {"measurement": "binding of Tudor domain of SND1 to R391me2s", "setting": "[10]", "result": "much weaker or no binding"},
      {"measurement": "binding of BRD9-3Mut to AKT1-R391me2s peptide", "setting": "[11]", "result": "incapable of binding"}
    ]},
    {"compound": "H4R3me2s: Biotin-H4R3me2s peptide, ANASPEC AS-65424", "values": [
      {"measurement": "relative affinity of BRD9-BD for R391me2s vs H4R3me2s", "setting": "[4]", "result": "greater affinity for R391me2s than H4R3me2s"}
    ]},
    {"compound": "O=c1cc(N2CCOCC2)oc2c(-c3ccccc3)cccc12", "note": "[LY294002]", "values": [
      {"measurement": "H3K27me3 level, LY294002", "setting": "[3]; 0, 10, 20 μM, 16 h, MDA-MB-231", "result": "elevated"}
    ]},
    {"compound": "CC(C)NC[C@@H](C(=O)N1CCN(c2ncnc3c2[C@H](C)C[C@H]3O)CC1)c1ccc(Cl)cc1", "note": "[ipatasertib]", "values": [
      {"measurement": "H3K27me3 level, ipatasertib", "setting": "[3]; 0, 1, 5 μM, 16 h, MDA-MB-231", "result": "elevated"},
      {"measurement": "share of AKT-down-regulated genes that are common with I-BRD9", "setting": "[5]; 1 μM ipatasertib, 16 hours", "result": 59, "unit": "%"},
      {"measurement": "share of AKT-up-regulated genes that are common with I-BRD9", "setting": "[5]; 1 μM ipatasertib, 16 hours", "result": 32, "unit": "%"},
      {"measurement": "shared down-regulated genes (I-BRD9 and ipatasertib)", "setting": "[5]; 16 hours", "result": 116, "unit": "genes"},
      {"measurement": "shared up-regulated genes (I-BRD9 and ipatasertib)", "setting": "[5]; 16 hours", "result": 70, "unit": "genes"},
      {"measurement": "hallmark gene sets significantly enriched among the 186 shared genes", "setting": "[5]", "result": "Nine"},
      {"measurement": "common down-regulated genes significantly marked by H3K27me3", "setting": "[5]", "result": "Seventy-five"},
      {"measurement": "mRNA of shared genes in hallmark pathways, ipatasertib", "setting": "[8]; 1 μM ipatasertib, 16 hours", "result": "transcriptionally repressed"}
    ]},
    {"compound": "Nc1cc(C(F)(F)F)c(-c2cc(N3CCOCC3)nc(N3CCOCC3)n2)cn1", "note": "[BKM120]", "values": [
      {"measurement": "H3K27me3 level, BKM120", "setting": "[3]; 0, 1, 5 μM, 16 h, MDA-MB-231", "result": "elevated"}
    ]},
    {"compound": "Cc1ncsc1-c1ccc([C@H](C)NC(=O)[C@@H]2C[C@@H](O)CN2C(=O)[C@@H](NC(=O)CN2CCN(c3cc(-c4ccccc4O)nnc3N)CC2)C(C)(C)C)cc1", "note": "[AU-15330]", "values": [
      {"measurement": "AKT phosphorylation, AU-15330", "setting": "[12]", "result": "minor effects"},
      {"measurement": "effect on BRD9 interaction with AKT1", "setting": "[13]", "result": "minimal effects on BRD9 interaction with AKT1"},
      {"measurement": "H3K27me3, AU-15330", "setting": "[3]; 0.1 μM, 0-6 h, HEK293T", "result": "minor effects"},
      {"measurement": "depletion of SMARCA2/4", "setting": "[14]", "result": "depletion of SMARCA2/4"}
    ]}
  ]
}
